Values after ≈ are worked out from the molar mass of the structure shown.
Experiments:
[1] = Antibacterial activity against Bacillus proteus by two fold broth dilution method; assay type: functional
Outline: (§1)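 MIC was determined by twofold broth dilution in microplates, following NCCLS recommendations. Clinafloxacin, chloramphenicol and fluconazole served as positive controls. Values are given in μg/mL.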

Staphylococcus aureus [2] = assay: Antibacterial activity against Staphylococcus aureus ATCC […] by two fold broth dilution method; assay type: functional; outline: as §1
Shigella dysenteriae = assay: Antibacterial activity against Shigella dysenteriae by two fold broth dilution method; assay type: functional
Outline: (§2)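 Twofold broth dilution in 96-well microtest plates following NCCLS guidance. Endpoint is the MIC (µg/mL), the lowest concentration that inhibits growth. Clinafloxacin, chloramphenicol and fluconazole served as positive controls.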

Candida albicans = assay: Antifungal activity against Candida albicans ATCC 76615 by two fold broth dilution method; assay type: functional; outline: as §1
Pseudomonas aeruginosa = assay: Antibacterial activity against Pseudomonas aeruginosa by two fold broth dilution method; assay type: functional; outline: as §1
Candida = assay: Antifungal activity against Candida mycoderma by two fold broth dilution method; assay type: functional; outline: as §1
Staphylococcus aureus [3] = assay: Antibacterial activity against methicillin-resistant Staphylococcus aureus N 315 by two fold broth dilution method; assay type: functional; settings: N315; outline: as §2
Micrococcus luteus [4] = assay: Antibacterial activity against Micrococcus luteus ATCC 4698 by two fold broth dilution method; assay type: functional; settings: NCTC 2665; outline: as §1
Escherichia coli = assay: Antibacterial activity against Escherichia coli JM109 by two fold broth dilution method; assay type: functional; outline: as §1
Bacillus subtilis = assay: Antibacterial activity against Bacillus subtilis ATCC 6633 by two fold broth dilution method; assay type: functional; outline: as §1
Micrococcus luteus [5] = assay: Ratio of chloramphenicol MIC to compound MIC for Micrococcus luteus ATCC 4698; assay type: functional, NCTC 2665
Bacillus = assay: Ratio of clinafloxacin MIC to compound MIC for Bacillus proteus; assay type: functional

SMILES | MIC [1] [µg/mL] | MIC (Staphylococcus aureus [2]) [µg/mL] | MIC (Shigella dysenteriae) [µg/mL] | MIC (Candida albicans) [µg/mL] | MIC (Pseudomonas aeruginosa) [µg/mL] | MIC (Candida) [µg/mL] | MIC (Staphylococcus aureus [3]) [µg/mL] | MIC (Micrococcus luteus [4]) [µg/mL] | MIC (Escherichia coli) [µg/mL] | MIC (Bacillus subtilis) [µg/mL] | Ratio (Micrococcus luteus [5]) | Ratio (Bacillus)
NC1CCN(c2c(F)cc3c(=O)c(C(=O)O)cn(C4CC4)c3c2Cl)C1 (configuration not stated) [CLINAFLOXACIN] | 0.5 (≈ 1.37 µM) | 0.5 (≈ 1.37 µM) | 1 (≈ 2.73 µM) | > 512 | 0.5 (≈ 1.37 µM) | > 512 | 1 (≈ 2.73 µM) | 0.5 (≈ 1.37 µM) | 0.5 (≈ 1.37 µM) | 0.5 (≈ 1.37 µM) | – | –
O=C(O)c1cn(C2CC2)c2c(Cl)c(N3CCC(NCC(O)(Cn4cncn4)c4ccc(Cl)cc4Cl)C3)c(F)cc2c1=O (racemic) | 1 (≈ 1.57 µM) | 4 (≈ 6.29 µM) | 0.5 (≈ 0.786 µM) | 4 (≈ 6.29 µM) | 2 (≈ 3.15 µM) | 0.5 (≈ 0.786 µM) | 4 (≈ 6.29 µM) | 0.5 (≈ 0.786 µM) | 4 (≈ 6.29 µM) | 32 (≈ 50.3 µM) | – | –
OC(Cn1cncn1)(Cn1cncn1)c1ccc(F)cc1F [FLUCONAZOLE] | > 512 | > 512 | > 512 | 0.5 (≈ 1.63 µM) | > 512 | 0.5 (≈ 1.63 µM) | > 512 | > 512 | > 512 | > 512 | – | –
O=C(Cn1cncn1)c1ccc(F)c(F)c1 | > 512 | > 512 | 512 (≈ 2290 µM) | > 512 | 256 (≈ 1150 µM) | 512 (≈ 2290 µM) | > 512 | 512 (≈ 2290 µM) | 64 (≈ 287 µM) | 512 (≈ 2290 µM) | – | –
O=C(Cn1cncn1)c1ccc(Cl)cc1 | 512 (≈ 2310 µM) | 512 (≈ 2310 µM) | 512 (≈ 2310 µM) | 512 (≈ 2310 µM) | 512 (≈ 2310 µM) | > 512 | 512 (≈ 2310 µM) | > 512 | > 512 | > 512 | – | –
O=C(O)c1cn(C2CC2)c2c(Cl)c(N3CCC(NCC(O)(Cn4cncn4)c4ccc(F)cc4)C3)c(F)cc2c1=O (racemic) | 0.5 (≈ 0.855 µM) | 2 (≈ 3.42 µM) | 0.5 (≈ 0.855 µM) | 1 (≈ 1.71 µM) | 0.5 (≈ 0.855 µM) | 0.5 (≈ 0.855 µM) | 2 (≈ 3.42 µM) | 0.5 (≈ 0.855 µM) | 1 (≈ 1.71 µM) | 1 (≈ 1.71 µM) | – | –
Cc1ccc(C(=O)Cn2cncn2)cc1 | > 512 | > 512 | > 512 | > 512 | 32 (≈ 159 µM) | > 512 | > 512 | > 512 | 32 (≈ 159 µM) | 256 (≈ 1270 µM) | – | –
Fc1ccc(C2(Cn3cncn3)CO2)cc1F (racemic) | 64 (≈ 270 µM) | 256 (≈ 1080 µM) | 64 (≈ 270 µM) | 128 (≈ 540 µM) | 64 (≈ 270 µM) | 8 (≈ 33.7 µM) | 256 (≈ 1080 µM) | 8 (≈ 33.7 µM) | 128 (≈ 540 µM) | 32 (≈ 135 µM) | – | –
O=C(O)c1cn(C2CC2)c2c(Cl)c(N3CCC(NCC(O)(Cn4cncn4)c4ccc(Cl)c(Cl)c4)C3)c(F)cc2c1=O (racemic) | 0.25 (≈ 0.393 µM) | 8 (≈ 12.6 µM) | 0.5 (≈ 0.786 µM) | 2 (≈ 3.15 µM) | 0.5 (≈ 0.786 µM) | 0.5 (≈ 0.786 µM) | 0.25 (≈ 0.393 µM) | 0.5 (≈ 0.786 µM) | 4 (≈ 6.29 µM) | 32 (≈ 50.3 µM) | – | –
Fc1ccc(C2(Cn3cncn3)CO2)c(F)c1 (racemic) | 32 (≈ 135 µM) | 256 (≈ 1080 µM) | 32 (≈ 135 µM) | 64 (≈ 270 µM) | 16 (≈ 67.5 µM) | 8 (≈ 33.7 µM) | 128 (≈ 540 µM) | 32 (≈ 135 µM) | 32 (≈ 135 µM) | 16 (≈ 67.5 µM) | – | –
Fc1ccc(C2(Cn3cncn3)CO2)cc1 (racemic) | 128 (≈ 584 µM) | 256 (≈ 1170 µM) | 64 (≈ 292 µM) | 64 (≈ 292 µM) | 128 (≈ 584 µM) | 8 (≈ 36.5 µM) | 128 (≈ 584 µM) | 8 (≈ 36.5 µM) | 128 (≈ 584 µM) | 8 (≈ 36.5 µM) | – | –
O=C(O)c1cn(C2CC2)c2c(Cl)c(N3CCC(NCC(O)(Cn4cncn4)c4ccc(Cl)cc4)C3)c(F)cc2c1=O (racemic) | 512 (≈ 851 µM) | > 512 | > 512 | > 512 | > 512 | > 512 | > 512 | > 512 | 32 (≈ 53.2 µM) | > 512 | – | –
O=C(Cn1cncn1)c1ccc(Cl)c(Cl)c1 | 256 (≈ 1000 µM) | 256 (≈ 1000 µM) | 512 (≈ 2000 µM) | > 512 | 128 (≈ 500 µM) | 512 (≈ 2000 µM) | > 512 | 512 (≈ 2000 µM) | 32 (≈ 125 µM) | 512 (≈ 2000 µM) | – | –
O=C(N[C@H](CO)[C@H](O)c1ccc([N+](=O)[O-])cc1)C(Cl)Cl [CHLORAMPHENICOL] | 32 (≈ 99 µM) | 16 (≈ 49.5 µM) | 32 (≈ 99 µM) | > 512 | 32 (≈ 99 µM) | > 512 | 16 (≈ 49.5 µM) | 8 (≈ 24.8 µM) | 32 (≈ 99 µM) | 32 (≈ 99 µM) | – | –
Cc1ccc(C2(Cn3cncn3)CO2)cc1 (racemic) | 256 (≈ 1190 µM) | 256 (≈ 1190 µM) | 256 (≈ 1190 µM) | 256 (≈ 1190 µM) | 256 (≈ 1190 µM) | 1 (≈ 4.65 µM) | 512 (≈ 2380 µM) | 1 (≈ 4.65 µM) | 256 (≈ 1190 µM) | 8 (≈ 37.2 µM) | 8 | –
O=C(Cn1cncn1)c1ccc(F)cc1F | 512 (≈ 2290 µM) | 512 (≈ 2290 µM) | 512 (≈ 2290 µM) | 512 (≈ 2290 µM) | 256 (≈ 1150 µM) | > 512 | > 512 | 512 (≈ 2290 µM) | 32 (≈ 143 µM) | 512 (≈ 2290 µM) | – | –
Clc1ccc(C2(Cn3cncn3)CO2)cc1Cl (racemic) | 32 (≈ 118 µM) | 128 (≈ 474 µM) | 64 (≈ 237 µM) | 64 (≈ 237 µM) | 128 (≈ 474 µM) | 16 (≈ 59.2 µM) | 256 (≈ 948 µM) | 16 (≈ 59.2 µM) | 128 (≈ 474 µM) | 16 (≈ 59.2 µM) | – | –
O=C(Cn1cncn1)c1ccc(F)cc1 | > 512 | > 512 | > 512 | > 512 | 512 (≈ 2500 µM) | > 512 | > 512 | > 512 | > 512 | > 512 | – | –
Cc1ccc(C(O)(CNC2CCN(c3c(F)cc4c(=O)c(C(=O)O)cn(C5CC5)c4c3Cl)C2)Cn2cncn2)cc1 (racemic) | 0.5 (≈ 0.861 µM) | 2 (≈ 3.44 µM) | 0.5 (≈ 0.861 µM) | 0.5 (≈ 0.861 µM) | 0.5 (≈ 0.861 µM) | 0.5 (≈ 0.861 µM) | 0.25 (≈ 0.43 µM) | 2 (≈ 3.44 µM) | 1 (≈ 1.72 µM) | 0.5 (≈ 0.861 µM) | – | –
Clc1ccc(C2(Cn3cncn3)CO2)c(Cl)c1 (racemic) | 64 (≈ 237 µM) | 256 (≈ 948 µM) | 64 (≈ 237 µM) | 32 (≈ 118 µM) | 128 (≈ 474 µM) | 16 (≈ 59.2 µM) | 256 (≈ 948 µM) | 32 (≈ 118 µM) | 256 (≈ 948 µM) | 32 (≈ 118 µM) | – | –
Clc1ccc(C2(Cn3cncn3)CO2)cc1 (racemic) | 16 (≈ 67.9 µM) | 64 (≈ 272 µM) | 32 (≈ 136 µM) | 32 (≈ 136 µM) | 32 (≈ 136 µM) | 32 (≈ 136 µM) | 256 (≈ 1090 µM) | 32 (≈ 136 µM) | 32 (≈ 136 µM) | 16 (≈ 67.9 µM) | – | –
O=C(O)c1cn(C2CC2)c2c(Cl)c(N3CCC(NCC(O)(Cn4cncn4)c4ccc(F)c(F)c4)C3)c(F)cc2c1=O (racemic) | 0.5 (≈ 0.829 µM) | 0.5 (≈ 0.829 µM) | 0.5 (≈ 0.829 µM) | 0.5 (≈ 0.829 µM) | 0.5 (≈ 0.829 µM) | 0.5 (≈ 0.829 µM) | 0.5 (≈ 0.829 µM) | 0.5 (≈ 0.829 µM) | 1 (≈ 1.66 µM) | 0.5 (≈ 0.829 µM) | – | –
O=C(O)c1cn(C2CC2)c2c(Cl)c(N3CCC(NCC(O)(Cn4cncn4)c4ccc(F)cc4F)C3)c(F)cc2c1=O (racemic) | 0.25 (≈ 0.415 µM) | 0.5 (≈ 0.829 µM) | 0.5 (≈ 0.829 µM) | 0.5 (≈ 0.829 µM) | 0.5 (≈ 0.829 µM) | 0.5 (≈ 0.829 µM) | 0.25 (≈ 0.415 µM) | 0.5 (≈ 0.829 µM) | 1 (≈ 1.66 µM) | 0.5 (≈ 0.829 µM) | – | 2
O=C(Cn1cncn1)c1ccc(Cl)cc1Cl | 512 (≈ 2000 µM) | > 512 | 512 (≈ 2000 µM) | 512 (≈ 2000 µM) | 256 (≈ 1000 µM) | > 512 | > 512 | > 512 | 128 (≈ 500 µM) | 512 (≈ 2000 µM) | – | –
